Rpn11 block: inhibitors of human proteasome Rpn11 | AID 588493 | 0.59% of 360,000 active | inhibition, % at 20 µM | O00487 | human 26S proteasome, Ub4-pepOG fluorescence polarization; 20S core pre-blocked with epoxomicin;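 active = inhibition at 20 µM, scaled to each plate's controls, above about 33%, limit read from the data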
CSN inh: inhibitors of human CSN-mediated cullin deneddylation; Purified CSN, SCF-Nedd8-OG deneddylation, fluorescence polarization; 0.38% of 360,000 active; inhibition, % at 12.5 µM;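 active = pattern-corrected inhibition above about 35%, with an unprinted fluorescence ratio check between 0.5 and 1.5, limit read from the data, passing the limit was not always enough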;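 also: 0% = enzyme with substrate and 100% = substrate without enzyme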
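Detection – fluorescence polarization · System – HEK293T-derived human Csn5 enzyme · Controls – substrate-only high control, full reaction low control · Timing – 90 min, room temperature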
Neddyl block: inhibitors of human cullin neddylation | P61081+Q13564 | TR-FRET cullin neddylation, biochemical | inhibition, % at 25 µM | 0.58% of 360,000 active | AID 651699; in the data active = inhibition above about 36%
Target sequence (P61081 whole entry, looked up): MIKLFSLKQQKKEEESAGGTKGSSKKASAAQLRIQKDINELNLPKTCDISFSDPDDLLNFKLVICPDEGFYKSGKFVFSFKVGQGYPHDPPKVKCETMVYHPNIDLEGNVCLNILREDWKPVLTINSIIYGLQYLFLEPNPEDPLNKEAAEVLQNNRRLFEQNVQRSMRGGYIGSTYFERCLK
Target sequence (Q13564 whole entry, looked up): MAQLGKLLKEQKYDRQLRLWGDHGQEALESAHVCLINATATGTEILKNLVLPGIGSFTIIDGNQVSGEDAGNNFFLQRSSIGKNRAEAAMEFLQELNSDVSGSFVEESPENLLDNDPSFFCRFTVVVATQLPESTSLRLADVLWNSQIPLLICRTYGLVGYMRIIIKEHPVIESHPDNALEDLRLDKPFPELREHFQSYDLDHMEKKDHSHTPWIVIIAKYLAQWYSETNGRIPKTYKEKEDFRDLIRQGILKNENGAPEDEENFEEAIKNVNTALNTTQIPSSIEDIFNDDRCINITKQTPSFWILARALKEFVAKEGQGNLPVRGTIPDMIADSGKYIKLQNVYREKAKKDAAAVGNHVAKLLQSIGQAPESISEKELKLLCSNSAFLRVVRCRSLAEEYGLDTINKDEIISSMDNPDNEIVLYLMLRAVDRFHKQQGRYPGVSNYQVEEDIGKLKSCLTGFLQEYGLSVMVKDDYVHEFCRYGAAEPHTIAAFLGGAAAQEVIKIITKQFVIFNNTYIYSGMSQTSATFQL
HNF4A DNA FP: change in binding of human HNF4 alpha to DNA | P41235 | HNF4a-FITC DNA binding, fluorescence polarization, 1 h | AID 1224865 | 0.3% of 360,000 active | activity change, % at 10 µM; in the data active = activity change above about 30%, passing the limit was not always enough
Rin1 Abl inh: inhibitors of human Rin1-Abl protein interaction | P00519+Q13671 | TR-FRET Rin1/Abl binding, biochemical | inhibition, % at 7.35 µM | 0.4% of 360,000 active | AID 588664; in the data active = inhibition above about 5%, passing the limit was not always enough
TPT1 inh: blocks Candida albicans tRNA 2'-phosphotransferase. recombinant caTPT1, FP RNA substrate dephosphorylation. inhibition, % at 5 µM. 0.81% of 300,000 active;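 active = inhibition above the mean of all tested compounds plus 3 SD, set per screening campaign, cut at about 24% in these data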;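 also: plate controls were DMSO alone for no effect and ferristatin control at 100 nM for full effect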
Rin1 Abl conf: confirmation of inhibitors of human Rin1-Abl interaction; shares compounds with Rin1 Abl inh; inhibition, % at 7.35 µM; TR-FRET Rin1-Abl binding, purified proteins; 49% of 1,300 active
GFP quencher: counter-screen for Rin1-Abl inhibitors: GFP fluorescence quenchers. inhibition, % at 6.75 µM. inhibitors/quenchers counterscreen. AID 602125. 8.5% of 1,300 active. shares compounds with Rin1 Abl inh;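 also: ABL1-eGFP fusion protein alone without its partner RIN1-SBP; 0% = protein with vehicle and 100% = wells lacking protein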
GFP quench dose: counter-screen for Rin1-Abl inhibitors: GFP quenchers, dose response | shares compounds with Rin1 Abl inh | GFP fluorescence interference/quenching counterscreen | IC50, µM | 230 tested, under 10 active | AID 602182; call rule not given here;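 also: ABL1-eGFP fusion protein alone without its RIN1 binding partner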
* = called active by the depositor. A selection: hits, their analogues and other compounds. The true share with any hit is near 2.4%. Rule as the data show it, unless noted: active = inhibition above about 6.5%; inactive = the rest.

Screening Cc1ccc2[nH]c(=O)c(C3C(C#N)=C(N)Oc4c3ccc3cccnc43)cc2c1 (stereo not drawn) returned Rpn11 block 18, CSN inh 1, Neddyl block -10, HNF4A DNA FP 4, Rin1 Abl inh 9.8*, TPT1 inh 3, Rin1 Abl conf 2 and GFP quencher 6.
Screening O=C(Cn1nnc(-c2ccc(F)cc2)n1)NC(=O)NC1CCCCC1 returned Rpn11 block 7, CSN inh 9, Neddyl block 8, HNF4A DNA FP 0 and Rin1 Abl inh 3.
Cc1ccccc1C(=O)Nc1nc(SCc2ccc(Cl)cc2)n[nH]1 was read as Rpn11 block 1, CSN inh -1, Neddyl block 6, HNF4A DNA FP 2, Rin1 Abl inh 0 and TPT1 inh -1.
Screening CNC(=O)c1ccsc1NC(=O)c1ccc(Cl)s1 returned Rpn11 block 14, CSN inh 9, Neddyl block 2, HNF4A DNA FP 8, Rin1 Abl inh -1 and TPT1 inh 8.
Screening C#CCOCCOCCOCCNc1nc(N2CCOCC2)nc(N2CCN(C(=O)[C@H](Cc3ccc(O)cc3)n3cc([C@@H](N)C(C)CC)nn3)CC2)n1 (stereo partly drawn) returned Rpn11 block 5, CSN inh 0, Neddyl block -19, HNF4A DNA FP 4, Rin1 Abl inh 11*, TPT1 inh -3, Rin1 Abl conf 14* and GFP quencher 0.
For O=C(O)CC1(CC(=O)Nc2cccc(C(=O)O)c2)CCCC1 the results were Rpn11 block 3, CSN inh 7, Neddyl block 2, HNF4A DNA FP 2, Rin1 Abl inh 8.0*, TPT1 inh -1, Rin1 Abl conf -2 and GFP quencher 0.
Screening O=C1c2ccc3c4c(ccc(c24)C(=O)N1NC(=O)C(F)(F)F)CC3 returned Rpn11 block -17, CSN inh 1, Neddyl block 0, HNF4A DNA FP -10, Rin1 Abl inh -2 and TPT1 inh 5.
Screening S=c1[nH]nc(-c2ccccn2)n1/N=C/c1ccc(Cl)c(Cl)c1 returned Rpn11 block 6, CSN inh 2, Neddyl block -3, HNF4A DNA FP -4, Rin1 Abl inh 2 and TPT1 inh 0.
`O=C(Nc1ccn(CCCN2CCN(Cc3ccc(F)cc3)CC2)c(=O)n1)OCc1ccccc1` gave Rpn11 block 2, CSN inh 0, Neddyl block -5, HNF4A DNA FP -3, Rin1 Abl inh 19*, Rin1 Abl conf 19*, GFP quencher 0 and GFP quench dose >68.
O=C(O)c1cccc2cccc(-c3c4ccc(=O)c(O)c-4oc4c(O)c(O)ccc34)c12 was read as Rpn11 block -28, CSN inh 25, Neddyl block -5, HNF4A DNA FP -83, Rin1 Abl inh 41*, Rin1 Abl conf 45* and GFP quencher 28*.
Screening CCOC(=O)c1cc(CC)sc1NC(=O)CC1Sc2ccc(C(F)(F)F)cc2NC1=O (stereo not drawn) returned Rpn11 block -1, CSN inh -4, Neddyl block -4, HNF4A DNA FP 2, Rin1 Abl inh 1 and TPT1 inh 1.
Cc1nn2c(-c3ccco3)nnc2c2ccccc12 was read as Rpn11 block 1, CSN inh 3, Neddyl block 12, HNF4A DNA FP 1, Rin1 Abl inh 10*, TPT1 inh 4, Rin1 Abl conf 14* and GFP quencher -3.
`CN(C(=O)c1ccc(NC(=O)Cc2ccc(NC(=O)C3CCN(C(=O)C4CCCCC4)CC3)cc2)cc1)C1CC1` gave Rpn11 block -4, CSN inh -4, Neddyl block 2, HNF4A DNA FP 0, Rin1 Abl inh 68*, Rin1 Abl conf 66* and GFP quencher -1.
Screening CC[C@]12c3[nH]c4ccc(OC)cc4c3CCN1C(=O)C(CC(=O)NCC13CC4CC(CC(C4)C1)C3)C[C@@H]2C(=O)N1CCN(C(=O)C2CC2)CC1 (stereo partly drawn) returned Rpn11 block 2, CSN inh 7, Neddyl block 15, HNF4A DNA FP 1, Rin1 Abl inh 19*, Rin1 Abl conf 24*, GFP quencher 1 and GFP quench dose >68.
`CCC(=O)NC(c1ccco1)c1cc(Br)c2cccnc2c1O` (stereo not drawn) gave Rpn11 block 22, CSN inh -3, Neddyl block 0, HNF4A DNA FP 5, Rin1 Abl inh 7.9*, Rin1 Abl conf 8.1* and GFP quencher 4.
Nc1nnc(CC(=O)N/N=C/c2ccc(-c3ccccc3)o2)s1 was read as Rpn11 block 3, CSN inh 4, Neddyl block -20, HNF4A DNA FP 2, Rin1 Abl inh -7 and TPT1 inh 2.
For CC[C@]12c3[nH]c4ccc(Cl)cc4c3CCN1C(=O)[C@@H](CC(=O)NCCCN(C)C)C[C@@H]2C(=O)N1CCN(C(=O)c2ccco2)CC1 the results were Rpn11 block -2, CSN inh -5, Neddyl block 7, HNF4A DNA FP 2, Rin1 Abl inh 22*, Rin1 Abl conf 22*, GFP quencher -1 and GFP quench dose >68.
CCOCCCNC(=O)CCn1nc(-c2ccc(Cl)cc2)ccc1=O was read as Rpn11 block 0, CSN inh 4, Neddyl block -7, HNF4A DNA FP -2, Rin1 Abl inh 2 and TPT1 inh -1.
CC1CCC2(CC1)NC(=O)N(NC(=O)c1ccc(OC(C)C)cc1)C2=O (stereo not drawn) was read as Rpn11 block -8, CSN inh -1, Neddyl block 0, HNF4A DNA FP 2 and Rin1 Abl inh -3.
`CC1(c2ccc(Cl)cc2Cl)NC(=O)N(CC(=O)NC2CCCCC2)C1=O` (stereo not drawn) gave Rpn11 block 7, CSN inh -1, Neddyl block -17, HNF4A DNA FP 3 and Rin1 Abl inh 0.
For O=C(Cn1cncc1-c1ccc([N+](=O)[O-])cc1)Nc1ccccc1F the results were Rpn11 block 15, CSN inh 16, Neddyl block -41, HNF4A DNA FP 5, Rin1 Abl inh -5 and TPT1 inh 4.
`CCOc1ccc(CCNC(=O)CN2C(=O)c3cccnc3Oc3ccc(Cl)cc32)cc1` gave Rpn11 block 2, CSN inh -1, Neddyl block 11, HNF4A DNA FP 1, Rin1 Abl inh 26*, TPT1 inh 2, Rin1 Abl conf 24*, GFP quencher -2 and GFP quench dose >68.
